Laboratory results as given in ChEMBL document CHEMBL1140444, “Synthesis and structure-activity relationships of novel anti-hepatitis C agents: N3,5'-cyclo-4-(beta-D-ribofuranosyl)-vic-triazolo[4,5-b]pyridin-5-one derivatives” (2005).

Key:
Huh-7 = test: Cytotoxic concentration against HCV RNA replication in a subgenomic replicon Huh7 cell line; format: functional; settings: Homo sapiens
Hepatitis C virus = test: Effective concentration against HCV RNA replication in a subgenomic replicon Huh7 cell line; format: functional, Hepacivirus hominis; settings: Huh-7
In short: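 HCV replicon Clone A cells in log-phase growth exposed to various compound concentrations for 3 days. HCV RNA extracted and quantified by real-time PCR. EC90 is the concentration reducing HCV RNA by 90%.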

SMILES | CC50 (Huh-7) | EC90 (Hepatitis C virus)
Cc1cc(=O)n2c3c1nnn3C[C@H]1O[C@@H]2[C@H](O)C1O (single isomer, unassigned) | 22.6 µM | 15.4 µM
CCCCNc1cc(=O)n2c3c1nnn3C[C@H]1O[C@@H]2[C@H](O)C1O (single isomer, unassigned) | > 100 µM | > 100 µM
OC1[C@@H](O)[C@H]2O[C@@H]1Cn1nnc3ccc(=S)n2c31 (single isomer, unassigned) | 11.9 µM | 10 µM
O=c1cc(NCCO)c2nnn3c2n1[C@@H]1O[C@H](C3)C(O)[C@H]1O (single isomer, unassigned) | > 100 µM | > 100 µM
COCCNc1cc(=O)n2c3c1nnn3C[C@H]1O[C@@H]2[C@H](O)C1O (single isomer, unassigned) | 97.3 µM | 86.1 µM
CN(C)c1cc(=O)n2c3c1nnn3C[C@H]1O[C@@H]2[C@H](O)C1O (single isomer, unassigned) | > 100 µM | > 100 µM
O=c1c(Cl)cc2nnn3c2n1[C@@H]1O[C@H](C3)C(O)[C@H]1O (single isomer, unassigned) | 0.06 µM | 2.1 µM
CNc1cc(=O)n2c3c1nnn3C[C@H]1O[C@@H]2[C@H](O)C1O (single isomer, unassigned) | 4.6 µM | 7.4 µM
CCCNc1cc(=O)n2c3c1nnn3C[C@H]1O[C@@H]2[C@H](O)C1O (single isomer, unassigned) | > 100 µM | > 100 µM
CCNc1cc(=O)n2c3c1nnn3C[C@H]1O[C@@H]2[C@H](O)C1O (single isomer, unassigned) | > 100 µM | > 100 µM
O=c1c(Br)cc2nnn3c2n1[C@@H]1O[C@H](C3)C(O)[C@H]1O (single isomer, unassigned) | 1.5 µM | 1.9 µM
O=c1cc(NCCCO)c2nnn3c2n1[C@@H]1O[C@H](C3)C(O)[C@H]1O (single isomer, unassigned) | > 100 µM | > 100 µM
Nc1cc(=O)n2c3c1nnn3C[C@H]1O[C@@H]2[C@H](O)C1O (single isomer, unassigned) | 74.2 µM | 29.7 µM
O=c1ccc2nnn3c2n1[C@@H]1O[C@H](C3)C(O)[C@H]1O (single isomer, unassigned) | 30.6 µM | 79.8 µM
O=c1cc(NC2CC2)c2nnn3c2n1[C@@H]1O[C@H](C3)C(O)[C@H]1O (single isomer, unassigned) | > 100 µM | > 100 µM
